NLRP3 yeast inh: NALP3 inhibition in yeast | Yeast reconstituted NLRP3/ASC/caspase-1, beta-gal luminescence, 24 h | inhibition, % at 10 µM | actives 0.39% (n = 330,000) | AID 2825;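 active means inhibition of 50% or more; inactive means inhibition below 50%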;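 further: plate controls were induced DMSO wells for no effect and uninduced yeast grown without galactose for full effect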
UCH37 inh: inhibitors of human deubiquitinating enzyme UCH37; AID 588478; inhibition, % (concentration not given with the values); purified proteasome/UCH37, Ub-AMC cleavage fluorescence; actives 0.33% (n = 330,000); Q9Y5K5;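 active means mean inhibition over replicate wells above about 20%, limit read from the data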;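 further: 0% = compound-free wells with enzyme and 100% = wells lacking proteasome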
Target sequence (Q9Y5K5 whole entry, looked up): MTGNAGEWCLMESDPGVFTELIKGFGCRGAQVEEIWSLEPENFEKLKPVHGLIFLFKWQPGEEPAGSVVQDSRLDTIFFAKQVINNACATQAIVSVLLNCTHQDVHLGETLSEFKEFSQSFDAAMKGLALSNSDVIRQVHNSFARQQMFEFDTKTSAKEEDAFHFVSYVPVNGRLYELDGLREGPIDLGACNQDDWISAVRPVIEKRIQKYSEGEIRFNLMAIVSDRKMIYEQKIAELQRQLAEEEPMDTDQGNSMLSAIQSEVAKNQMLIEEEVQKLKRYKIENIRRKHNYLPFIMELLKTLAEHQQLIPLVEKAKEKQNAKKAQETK
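Reagent: Ub-AMC substrate; assay system: Proteasome-associated human UCH37 deubiquitinase; controls: no-proteasome and no-compound wells; read-out: % inhibition of Ub-AMC cleavage fluorescence; timing: 30 min preincubation with enzyme, 25 min cleavage at room temperature; signal: AMC fluorescence from Ub-AMC cleavage, excitation 355 nm, emission 460 nm; buffer or medium: Tris-HCl pH 7.4 plus ovalbumin, ATP-MgCl2, DTT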
Calb FLC: affects C. albicans growth with fluconazole; C. albicans CaCi-2 + fluconazole, Alamar Blue growth, 48 h; growth inhibition, % (test concentration not listed); actives 0.57% (n = 300,000); AID 1979;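 active means growth inhibition above about 58% in most replicates, limit read from the data, passing the limit was not always enough; inconclusive means exactly half the replicates above a set limit; inactive means most replicates below a set limit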;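 further: all wells also contain fluconazole at 8 µg/ml as a sub-toxic cotreatment; 0% = median of DMSO wells and 100% = median of geldanamycin control wells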
ATG4B inh: ATG4B (human) cysteine protease inhibition; Q9Y4P1; ATG4B cleavage of LC3-PLA2, NBD-HPC fluorescence, 1 h; inhibition, % at 8.33 µM; actives 0.51% (n = 340,000); in the data active means inhibition above about 40%
Target sequence (Q9Y4P1 whole entry, looked up): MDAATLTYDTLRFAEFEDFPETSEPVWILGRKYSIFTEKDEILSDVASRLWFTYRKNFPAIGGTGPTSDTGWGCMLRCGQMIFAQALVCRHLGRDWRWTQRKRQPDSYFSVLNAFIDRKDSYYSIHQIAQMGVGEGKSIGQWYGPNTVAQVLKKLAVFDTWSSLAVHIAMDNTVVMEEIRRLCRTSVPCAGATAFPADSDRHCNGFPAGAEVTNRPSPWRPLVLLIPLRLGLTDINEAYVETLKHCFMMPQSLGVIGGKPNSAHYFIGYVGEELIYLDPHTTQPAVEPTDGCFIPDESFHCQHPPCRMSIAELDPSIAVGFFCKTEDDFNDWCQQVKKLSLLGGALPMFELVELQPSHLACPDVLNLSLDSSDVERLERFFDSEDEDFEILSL
NALP1 yeast inh: blocks the NALP1 inflammasome reconstituted in yeast; S. cerevisiae NALP1/ASC/caspase-1 growth, X-gal OD620, 72 h; inhibition, % at 10 µM; actives 0.61% (n = 280,000); in the data active means inhibition mostly above about 24%, no sharp cut-off; inactive means mostly below about 32%
ALR H2O2 inh: blocks human ALR sulfhydryl oxidase activity. inhibition, % (test concentration not listed). P55789. AID 485317. purified ALR, DTT oxidation, H2O2 HRP-luminol luminescence. actives 3.8% (n = 290,000);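 active means mean replicate inhibition above about 79%, with every replicate also reaching it, limit read from the data; inconclusive means only one of the two criteria met; inactive means mean below limit and not every replicate reaching it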
NALP3 confirm: confirmation of NALP3 inhibitors in yeast; shares compounds with NLRP3 yeast inh; inhibition, % at 10 µM; yeast expressing human NALP3, luminescence; actives 81% (n = 1,300); in the data active means inhibition above about 48%
Casp1-ASC yeast: counter-screen for NALP3 inhibitors: yeast caspase-1-ASC; shares compounds with NLRP3 yeast inh; yeast expressing Caspase-1-ASC, luminescence counter screen; inhibition, % at 10 µM; actives 66% (n = 1,000); AID 488784
NALP3 yeast rt: retest-confirmed inhibitor of NALP3 in yeast; yeast expressing human NALP3, luminescence read-out; actives 53% (n = 1,000); inhibition, % at 10 µM; shares compounds with NLRP3 yeast inh
* marks the source's active call; other numbers are inactive results; ? = inconclusive; · = not tested or not shown; ! = a repeat was not active. This is a sample that favours compounds with a hit; in the whole collection about 4.8% have one here. Unless noted, no stated cut-off is given here; in the data, active means inhibition above about 50%; inactive means the rest.

SMILES | NLRP3 yeast inh | UCH37 inh | Calb FLC | ATG4B inh | NALP1 yeast inh | ALR H2O2 inh | NALP3 confirm | Casp1-ASC yeast | NALP3 yeast rt
Cc1[nH]nc(Nc2ccc(Br)cc2)c1[N+](=O)[O-] | 52* | 3 | -3 | 11 | 4 | -3 | 46 | · | ·
CCCC(c1nnnn1C(C)(C)CC)N(CCCO)Cc1cc2cc(C)cc(C)c2[nH]c1=O (configuration not stated) | -12 | -1 | 8 | -7 | 19 | -3 | · | · | ·
COC(=O)c1ccc(C=NNC(=O)C(=O)NCC2CCCO2)cc1 (configuration not stated) | · | 3 | · | · | · | · | · | · | ·
c1ccc(-c2ncc(-c3ccn[nH]3)s2)cc1 | 65* | -251 | ? | -9 | -3 | 4 | 84* | 79* | 64*
Oc1c(/C=N/c2ccccn2)sc2ccccc12 | 65* | · | 3 | -4 | -13 | 2 | 76* | 44 | 70*
O=C(Nc1cccc2nsnc12)c1cccs1 | 70*! | -84 | 11 | -5 | 9 | -22 | 89* | 78* | 61*
Clc1cccc(Nc2ncnc3c2cnn3-c2ccccc2)c1 | 53* | -9 | 3 | -8 | · | 13 | 61* | 46 | 48
O=C(Nc1cnc2ccccc2c1)c1ccco1 | 52* | 6 | -3 | -11 | 1 | -5 | 38 | 41 | 42
COc1c(O)c(=O)n2c3ccccc3c3ccnc1c32 | 77* | 7 | -4 | -9 | · | 98* | 85* | 80* | 82*
O=C(N/N=C/c1cc([N+](=O)[O-])ccc1O)c1cccc(N2CCCC2=O)c1 | 10 | · | -1 | -8 | -8 | 4 | · | · | ·
O=C(Cc1c[nH]c2ccccc12)N1CCc2ccccc21 | 62* | 1 | -4 | -3 | 10 | -22 | 38 | 60* | 60*
O=C(Nc1ccc2c(c1)ncn2C1CCCCC1)c1ccco1 | 53* | 1 | 15 | 2 | -4 | 0 | 70* | 55* | 52*
Cn1nc(-c2ccc(Cl)cc2)nc2c(=O)n(C)c(=O)nc1-2 | 96* | 92* | 71 | · | 48* | -176 | 99* | 99* | 99*
CCCc1ccc(OCc2ccc(C(=O)NN=Cc3cccnc3)o2)cc1 | · | -15 | · | · | · | · | · | · | ·
O=c1cc(-c2ccccc2Cl)oc2ccc([N+](=O)[O-])c(O)c12 | 57* | 2 | -4 | 7 | 43 | 14 | 72* | 29 | 57*
CC1(C)CC(=O)c2cnc(N3CCc4ccccc4C3)nc2C1 | 62* | 3 | 2 | 10 | -10 | -3 | 43 | 6 | 25
COc1ccccc1/C=C/CN1CCC(Oc2ccc(C(=O)N3CCCC3)cc2)CC1 | 18 | -2 | -2 | 20 | 2 | -43 | · | · | ·
O=C(CCN1C(=O)c2ccccc2S1(=O)=O)Nc1ccccc1 | 0 | 2 | 1 | 0 | -4 | -1 | · | · | ·
CC(C)Cn1c2ccccc2c2cc(C(=O)O)ccc21 | -123 | 4 | 46 | 8 | -9 | -16 | 9 | · | ·
CC1CCN(C(=O)N[C@@H](Cc2ccccc2)C(=O)O)CC1 | 19 | -1 | -1 | -2 | 0 | -3 | · | · | ·
CC(=NNC(=O)c1c(Br)c(C)nn1C)c1cccc(NC(=O)c2ccccc2F)c1 | · | 3 | · | · | · | · | · | · | ·
CC1CCN(S(=O)(=O)c2cccc(-c3cn4cc(Cl)ccc4n3)c2)CC1 | 64* | -4 | 23 | -7 | 2 | -18 | 75* | 38 | 33
Cc1[nH]c2ccccc2c1C(C[N+](=O)[O-])c1ccco1 (configuration not stated) | 2 | 4 | 15 | -4 | 20 | 21 | · | · | ·
COc1ccc(Nc2nc(NCc3ccco3)nc(NN=Cc3ccc(O)cc3)n2)cc1 | · | 4 | · | · | · | · | · | · | ·
O=Cc1c(SCCO)nc2ccccn2c1=O | -3 | 0 | 0 | 3 | -12 | -10 | · | · | ·
SMILES | NLRP3 yeast inh | UCH37 inh | Calb FLC | ATG4B inh | NALP1 yeast inh | ALR H2O2 inh | NALP3 confirm | Casp1-ASC yeast | NALP3 yeast rt
COc1cc(C=NNC(=O)c2cc(C3CC3)[nH]n2)ccc1O | · | 6 | · | · | · | · | · | · | ·
N#Cc1ccsc1NC(=O)c1ccc(Cl)c([N+](=O)[O-])c1 | 78* | · | -2 | 8 | -16 | · | 81* | · | ·
COc1ccc(-c2csc(NC(=O)CSCc3c(C)noc3C)n2)cc1OC | -9 | 2 | 3 | 1 | 16 | -9 | · | · | ·
CC1(C)Cc2ccccc2-c2nnc(SCc3ccccc3)n21 | 4 | 1 | 29 | 30 | 10 | · | · | · | ·
CCOc1ccc(-n2c(-c3ccccc3)c[n+]3c2CCC3)cc1 | 13 | -1 | -16 | -7 | 4 | -15 | · | · | ·
CC(C)Oc1ccc2c(=O)c(-c3ccccc3)coc2c1 | 58* | 0 | · | 6 | 49 | · | 66* | 40 | 37
CCOC(=O)C(C#N)=NNc1cc(Cl)ccc1OC | · | -2 | · | · | · | · | · | · | ·
Cc1ccc(C=NNC(=O)CNC(=O)c2ccc(S(=O)(=O)N(C)C)cc2)o1 | · | 5 | · | · | · | · | · | · | ·
O=C1C=C(O)c2cccc(O)c2C1=O | 10 | · | · | -20 | 3 | -21 | · | · | ·
Cn1cccc1-c1cc(C(=O)NN=Cc2cccc(O)c2)[nH]n1 | · | 0 | · | · | · | · | · | · | ·
Cc1ccn2c(C(=O)NN=Cc3ccccc3[N+](=O)[O-])c(C)nc2c1 | · | 14 | · | · | · | · | · | · | ·
CCOc1ccc(/C(O)=C2/C(=O)C(=O)N(CCCN3CCOCC3)C2c2ccc(F)cc2)cc1C (configuration not stated) | 50* | 10 | 1 | 1 | -4 | 1 | 67* | 48 | 28
Cc1ccc(N2CCN(S(=O)(=O)c3cccs3)CC2C)cc1 (configuration not stated) | 56* | 1 | 22 | -6 | 35 | 99* | 57* | 57* | 50
O=S(=O)(NN=C1CC(c2ccccc2)Oc2ccccc21)c1ccccc1 (configuration not stated) | · | 4 | · | · | · | · | · | · | ·
Cc1cccc(OCc2nc(C#N)c(N3CCCC3)o2)c1 | 57* | 6 | 6 | 6 | 1 | -2 | 47 | 65* | 51*
Nc1nnc(SCC(=O)Nc2cccc(Cl)c2)s1 | 15 | 3 | · | -3 | · | · | · | · | ·
COC(=O)C1=C(O)/C(=C\c2ccc(OCC(=O)Nc3ccccc3OC)cc2)N=C1C | 0 | -26 | 9 | -8 | 18 | 4 | · | · | ·
COC(=O)c1ccc2c(c1O)C(=O)c1ccccc1C2=O | 54* | 4 | 1 | -4 | 26 | -115 | 61* | 61* | 52*
CCCCOc1ccc(CSCCNC(=S)Nc2ccccc2)cc1 | 54* | 5 | 15 | 0 | 6 | -1 | 60* | 62* | 34
C/C(CCC12CC3CC(CC(C3)C1)C2)=N\NC(N)=S | 58* | · | 2 | -4 | 6 | 16 | 50* | 70* | 41

Source: PubChem
